Assay [1] addresses T1, Aromatase (Homo sapiens, UniProt P11511).
T1 sequence (P11511 whole entry): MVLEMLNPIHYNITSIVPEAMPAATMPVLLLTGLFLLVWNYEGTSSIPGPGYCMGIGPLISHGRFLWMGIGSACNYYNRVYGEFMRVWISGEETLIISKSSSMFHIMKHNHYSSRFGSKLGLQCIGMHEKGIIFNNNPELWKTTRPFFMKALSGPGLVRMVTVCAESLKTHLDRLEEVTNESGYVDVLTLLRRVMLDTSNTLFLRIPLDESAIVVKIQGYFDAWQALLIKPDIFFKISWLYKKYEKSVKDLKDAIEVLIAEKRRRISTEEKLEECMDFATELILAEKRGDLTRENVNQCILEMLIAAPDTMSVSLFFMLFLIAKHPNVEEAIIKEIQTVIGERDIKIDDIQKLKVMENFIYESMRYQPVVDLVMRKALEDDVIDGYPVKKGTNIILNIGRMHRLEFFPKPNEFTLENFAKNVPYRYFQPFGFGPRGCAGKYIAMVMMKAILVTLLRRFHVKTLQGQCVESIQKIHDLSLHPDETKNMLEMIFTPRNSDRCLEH
Description: In vitro competitive inhibitory activity was measured on Cytochrome P450 19A1 of human placental microsomes.

Assay [2] addresses T1, Aromatase. Description: The binding affinity was determined on Cytochrome P450 19A1 by analysis of Dixon plot.
The target of assay [3] is T1, Aromatase. Briefly: Time dependent inactivation of Cytochrome P450 19A1 was obtained by Kitz-Wilson plot.
The target in assay [4] is T1, Aromatase. Briefly: Time dependent inactivation of aromatase cytochrome P450 19A1 from Kitz-Wilson plot. The method, boiled down:
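Human placental microsomes (105000g pellet, washed with 0.05 mM dithiothreitol, lyophilized) incubated with inhibitor plus NADPH in 67 mM phosphate buffer in air. Residual aromatase activity then measured in 5-min kinetic assay by 3H2O release from [1β-3H]androstenedione. Pseudo-first-order loss over first 12 min analysed by Kitz-Wilson method. Double-reciprocal plot of kobs versus inhibitor concentration gave kinact and Ki. Points are means of duplicates.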

The target in assay [5] is T1, Aromatase. Description: Binding affinity for aromatase cytochrome P45019A1 by analysis of Dixon plot.

What is called IC50 is the midpoint of a concentration-inhibition curve. A high value points to lower potency. Regarding `C[C@]12CC[C@H]3[C@@H](CC=C4CCCC[C@@]43CO)[C@@H]1CCC2=O`, the IC50 on Aromatase [1] stood at 6.9 µM. The same compound registered a Ki on Aromatase [2] of 1 µM.
For `C[C@]12CCCCC1=CC[C@@H]1[C@@H]2CC[C@]2(C)C(=O)CC[C@@H]12`, in that order: 0.66 µM and 0.12 µM.
By kinact is commonly meant the rate constant of inactivation at saturating inhibitor. As to `CC12CCC3C(C(=O)C=C4C=CCCC43C)C1CCC2=O` (stereo unspecified), the Ki was 0.18 µM at Aromatase [3] and 0.22 µM on Aromatase [2]. The kinact on Aromatase [3] is 0.00198 s⁻¹. The compound also returned an IC50 at Aromatase [1] of 1.8 µM.
Consider `CC12CCCCC1=CC(=O)C1C2CCC2(C)C(O)CCC12` (stereo unspecified), for which the IC50 at Aromatase [1] amounted to 42 µM. Besides, at Aromatase [2], the Ki was determined as 5.5 µM.
In turn, `CC12CCC3C(C(=O)C=C4C=CCCC43C=O)C1CCC2=O` (stereo unspecified) registered an IC50 on Aromatase [1] of 11 µM. Also, at Aromatase [4], the Ki was found to be 2.9 µM and the kinact is 0.00315 s⁻¹. The compound further yielded a Ki on Aromatase [2] of 1.8 µM.
In the same order, the values of `CC12CCC3C(C(=O)C=C4C=CCCC43CO)C1CCC2=O` (stereo unspecified) are 60 µM, 7 µM, 0.00147 s⁻¹ and 15 µM.
With `CC12CCC3C(C(=O)C=C4CCCCC43CO)C1CCC2=O` (stereo unspecified), at Aromatase [3], the Ki came to 11 µM and the kinact was 0.000967 s⁻¹. The compound further came in with an IC50 at Aromatase [1] of 56 µM. The Ki on Aromatase [2] came to 11 µM.
`CC12CCC3C(CC=C4CCCCC43CO)C1CCC2O` (stereo unspecified): the 50% inhibitory concentration (IC50) on Aromatase [1] was found to be 62 µM. At Aromatase [5], the Ki turned out to be 9.8 µM.
For the compound `CC12CCC3C4CCC(=O)C=C4CCC3C1CCC2=O` (stereo unspecified), the half-maximal inhibitory concentration (IC50) on Aromatase [1] amounted to 1.2 µM. Further, the Ki on Aromatase [5] came to 0.14 µM.
Take `CC12CCC=CC1=CC(=O)C1C2CCC2(C)C1CC[C@@H]2O` (stereo partly specified): the IC50 at Aromatase [1] was found to be 42 µM. The compound also yielded a Ki at Aromatase [2] of 5.3 µM.
On Aromatase [1], `CC12CCC3C(C(=O)C=C4CCCCC43CO)C1CCC2O` (stereo unspecified) came in with an IC50 of 140 µM. The compound further came in with a Ki on Aromatase [2] of 45 µM.
For `CC12CCCCC1=CCC1C2CCC2(C)C(O)CCC12` (stereo unspecified), in that order: 30 µM and 3 µM.
On to `CC12CCC3C(C(=O)C=C4CCCCC43C)C1CCC2=O` (stereo unspecified), for which the Ki came out at 0.15 µM at Aromatase [3] and 0.25 µM on Aromatase [2]. In addition, the kinact on Aromatase [3] was 0.00115 s⁻¹. Further, at Aromatase [1], the IC50 stood at 1.8 µM.
For `CC12CCC3C4CCCCC4=CC(=O)C3C1CCC2=O` (stereo unspecified), the Ki at Aromatase [3] came out at 2.6 µM; on Aromatase [2] it was 2.4 µM. The kinact on Aromatase [3] was 0.00113 s⁻¹. The compound further yielded an IC50 at Aromatase [1] of 28 µM.
`CC12CCC=CC1=CCC1C2CCC2(C)C1CC[C@@H]2O` (stereo partly specified) displayed an IC50 at Aromatase [1] of 18 µM. The compound also yielded a Ki on Aromatase [2] of 2 µM.
In the same order, the values of `CC12CCC3C(CC=C4C=CCCC43C)C1CCC2=O` (stereo unspecified) are 0.34 µM and 0.058 µM.
Turning to `CC12CCC3C(C(=O)C=C4CCCCC43C=O)C1CCC2=O` (stereo unspecified), the Ki at Aromatase [3] amounted to 20 µM; at Aromatase [2], 13 µM. Besides, at Aromatase [3], the kinact is 0.00238 s⁻¹. Also, the IC50 at Aromatase [1] came out at 60 µM.
For the compound `CC12CCC3C(CC=C4CCCCC43C)C1C[C@@H](Br)C2=O` (stereo partly specified), on Aromatase [1], the IC50 was found to be 55 µM. In addition, the Ki at Aromatase [2] was 11 µM.
For `CC12CCC3C4CCC=CC4=CC(=O)C3C1CCC2=O` (stereo unspecified), in that order: 33 µM and 3 µM.
Take `CC12CCC3C(CC=C4CCCCC43C=O)C1CCC2=O` (stereo unspecified): the IC50 on Aromatase [1] was 9 µM. This compound also registered a Ki on Aromatase [5] of 1.4 µM.
In the same order, the values of `C[C@]12CCC(=O)C=C1CC[C@@H]1[C@@H]2CC[C@]2(C)C(=O)CC[C@@H]12` [ANDROSTENEDIONE] are 0.3 µM and 0.02 µM.

The values above are taken from ChEMBL document CHEMBL1127575, “Synthesis of androst-5-en-7-ones and androsta-3,5-dien-7-ones and their related 7-deoxy analogs as conformational and catalytic probes for the active site of aromatase” (J Med Chem, 1994).
